Test results: ChEMBL document CHEMBL4811275, “Iodinated 1,2-diacylhydrazines, benzohydrazide-hydrazones and their analogues as dual antimicrobial and cytotoxic agents” (Bioorg Med Chem, 2021)
In brackets after ≈: the same amount, converted by molar mass.

Experiments:
HepG2 = assay: Cytotoxicity against human HepG2 cells assessed as reduction in cell viability incubated for 24 hrs by cell-titer 96 aqueous one solution cell proliferation assay; assay type: functional, cell-based; details: HepG2, 24 h
Staphylococcus aureus [1] = assay: Antibacterial activity against Staphylococcus aureus ATCC 29213 assessed as reduction in bacterial growth incubated for 24 hrs by broth microdilution method; assay type: functional
How it was run: (§1)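 Cation-adjusted Mueller-Hinton broth microdilution per EUCAST, modified; compounds from DMSO stocks, final DMSO ≤1% v/v; scale starting from 0.49 µM. Static incubation at 35 ± 2 °C, dark, humidified, read at 24 and 48 h. MIC = lowest concentration with no visible growth by eye; duplicates, parallel readings within one dilution step; growth and medium/DMSO controls included.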

Staphylococcus aureus [2] = assay: Antibacterial activity against Staphylococcus aureus ATCC 29213 assessed as reduction in bacterial growth incubated for 48 hrs by broth microdilution method; assay type: functional; how it was run: as §1
Staphylococcus aureus [3] = assay: Antibacterial activity against methicillin-resistant Staphylococcus aureus ATCC 43300 assessed as reduction in bacterial growth incubated for 24 hrs by broth microdilution method; assay type: functional
How it was run: (§2)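 EUCAST-based broth microdilution in cation-adjusted Mueller-Hinton broth. DMSO stocks, final DMSO ≤1% v/v, concentration scale starting from 0.49 µM. Static incubation at 35 ± 2 °C, dark and humidified. Run in duplicate, accepted only if parallel MICs differ by at most one dilution step. MIC is the lowest concentration with no visible growth by naked eye.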

Staphylococcus aureus [4] = assay: Antibacterial activity against methicillin-resistant Staphylococcus aureus ATCC 43300 assessed as reduction in bacterial growth incubated for 48 hrs by broth microdilution method; assay type: functional; how it was run: as §2
[5] = tested on: Staphylococcus epidermidis; assay: Antibacterial activity against Staphylococcus epidermidis ATCC 12228 assessed as reduction in bacterial growth incubated for 24 hrs by broth microdilution method; assay type: functional; how it was run: as §1
[6] = tested on: Staphylococcus epidermidis; assay: Antibacterial activity against Staphylococcus epidermidis ATCC 12228 assessed as reduction in bacterial growth incubated for 48 hrs by broth microdilution method; assay type: functional; how it was run: as §1
Enterococcus faecalis [7] = assay: Antibacterial activity against Enterococcus faecalis ATCC 29212 assessed as reduction in bacterial growth incubated for 24 hrs by broth microdilution method; assay type: functional; how it was run: as §1
Enterococcus faecalis [8] = assay: Antibacterial activity against Enterococcus faecalis ATCC 29212 assessed as reduction in bacterial growth incubated for 48 hrs by broth microdilution method; assay type: functional; how it was run: as §1
Escherichia coli [9] = assay: Antibacterial activity against Escherichia coli ATCC 25922 assessed as reduction in bacterial growth incubated for 24 hrs by broth microdilution method; assay type: functional; how it was run: as §1
Escherichia coli [10] = assay: Antibacterial activity against Escherichia coli ATCC 25922 assessed as reduction in bacterial growth incubated for 48 hrs by broth microdilution method; assay type: functional; how it was run: as §1

| SMILES | IC50 (HepG2) [µM] | MIC (Staphylococcus aureus [1]) [µM] | MIC (Staphylococcus aureus [2]) [µM] | MIC (Staphylococcus aureus [3]) [µM] | MIC (Staphylococcus aureus [4]) [µM] | MIC [5] [µM] | MIC [6] [µM] | MIC (Enterococcus faecalis [7]) [µM] | MIC (Enterococcus faecalis [8]) [µM] | MIC (Escherichia coli [9]) [µM] | MIC (Escherichia coli [10]) [µM] |
| --- | --- | --- | --- | --- | --- | --- | --- | --- | --- | --- | --- |
| O=C(NNC(=O)c1cc(I)cc(I)c1O)c1ccccc1 | 98 |  |  |  |  |  |  |  |  |  |  |
| O=C(N/N=C/c1cc(I)c(O)c(I)c1)c1ccccc1 | 191 | 250 (≈ 123 µg/mL) | 250 (≈ 123 µg/mL) | 500 (≈ 246 µg/mL) | > 500 | > 500 | > 500 | > 500 | > 500 | > 500 | > 500 |
| O=C(NNC(=O)c1cc(I)cc(I)c1O)c1ccc(C(F)(F)F)cc1 | 167 |  |  |  |  |  |  |  |  |  |  |
| Cc1ccc(C(=O)NNC(=O)c2cc(I)cc(I)c2O)cc1 | 86.4 | 125 (≈ 65.3 µg/mL) | > 125 | > 125 | > 125 | 125 (≈ 65.3 µg/mL) | > 125 | > 125 | > 125 | > 125 | > 125 |
| COc1ccc(C(=O)N/N=C/c2cc(I)cc(I)c2O)cc1 | 45.1 | > 500 | > 500 | > 500 | > 500 | > 500 | > 500 | > 500 | > 500 | > 500 | > 500 |
| O=C(NNC(=O)c1cc(I)cc(I)c1O)c1ccc(F)cc1 | 87 | 500 (≈ 263 µg/mL) | 500 (≈ 263 µg/mL) | 500 (≈ 263 µg/mL) | 500 (≈ 263 µg/mL) | 500 (≈ 263 µg/mL) | 500 (≈ 263 µg/mL) | 500 (≈ 263 µg/mL) | 500 (≈ 263 µg/mL) | > 500 | > 500 |
| O=C(N/N=C/c1cc(I)c(O)c(I)c1)c1ccc(O)cc1 | 110 | 500 (≈ 254 µg/mL) | 500 (≈ 254 µg/mL) | > 500 | > 500 | > 500 | > 500 | > 500 | > 500 | > 500 | > 500 |
| CCN1CCN(C(=O)N[C@@H](C(=O)N[C@@H]2C(=O)N3[C@@H]2SC(C)(C)[C@@H]3C(=O)O)c2ccccc2)C(=O)C1=O [PIPERACILLIN SODIUM] |  | 1.85 |  | 14.8 |  | > 59.3 |  | 7.41 |  | 3.71 |  |
| O=C(N/N=C/c1cc(I)cc(I)c1O)c1ccc(Cl)cc1 | 14.8 | 31.2 (≈ 16.5 µg/mL) | 31.2 (≈ 16.5 µg/mL) | 31.2 (≈ 16.5 µg/mL) | 62.5 (≈ 32.9 µg/mL) | 31.2 (≈ 16.5 µg/mL) | 62.5 (≈ 32.9 µg/mL) | 62.5 (≈ 32.9 µg/mL) | 62.5 (≈ 32.9 µg/mL) | > 500 | > 500 |
| O=C(N/N=C/c1cc(I)cc(I)c1O)c1ccccc1 | > 50 | 62.5 (≈ 30.8 µg/mL) | 125 (≈ 61.5 µg/mL) | 62.5 (≈ 30.8 µg/mL) | 125 (≈ 61.5 µg/mL) | 62.5 (≈ 30.8 µg/mL) | 125 (≈ 61.5 µg/mL) | 250 (≈ 123 µg/mL) | 500 (≈ 246 µg/mL) | > 500 | > 500 |
| O=C(NNCc1cc(I)cc(I)c1O)c1ccc(Cl)cc1 | 52.2 | 31.2 (≈ 16.5 µg/mL) | 62.5 (≈ 33 µg/mL) | 31.2 (≈ 16.5 µg/mL) | 62.5 (≈ 33 µg/mL) | 15.6 (≈ 8.26 µg/mL) | 15.6 (≈ 8.26 µg/mL) | 15.6 (≈ 8.26 µg/mL) | 15.6 (≈ 8.26 µg/mL) | > 500 | > 500 |
| Cc1ccc(C(=O)N/N=C/c2cc(I)c(O)c(I)c2)cc1 | > 100 | 250 (≈ 127 µg/mL) | 500 (≈ 253 µg/mL) | > 500 | > 500 | > 500 | > 500 | > 500 | > 500 | > 500 | > 500 |
| COc1ccc(C(=O)NNC(=O)c2cc(I)cc(I)c2O)cc1 | 132 | 500 (≈ 269 µg/mL) | > 500 | 500 (≈ 269 µg/mL) | > 500 | 500 (≈ 269 µg/mL) | > 500 | 500 (≈ 269 µg/mL) | > 500 | > 500 | > 500 |
| O=C(N/N=C/c1cc(I)c(O)c(I)c1)c1ccc(C(F)(F)F)cc1 | 57.4 | 125 (≈ 70 µg/mL) | 500 (≈ 280 µg/mL) | 500 (≈ 280 µg/mL) | 500 (≈ 280 µg/mL) | 500 (≈ 280 µg/mL) | 500 (≈ 280 µg/mL) | 500 (≈ 280 µg/mL) | 500 (≈ 280 µg/mL) | > 500 | > 500 |
| O=C(NNC(=O)c1cc(I)cc(I)c1O)c1ccc([N+](=O)[O-])cc1 | 159 |  |  |  |  |  |  |  |  |  |  |
| O=C(N/N=C/c1cc(I)c(O)c(I)c1)c1ccc(Br)cc1 | > 50 | > 500 | > 500 | > 500 | > 500 | > 500 | > 500 | > 500 | > 500 | > 500 | > 500 |
| Cc1ccc(C(=O)N/N=C/c2cc(I)cc(I)c2O)cc1 | > 25 | > 500 | > 500 | > 500 | > 500 | > 500 | > 500 | > 500 | > 500 | > 500 | > 500 |
| O=C(NNC(=O)c1cc(I)cc(I)c1O)c1ccc(Cl)cc1 | 48.6 | 62.5 (≈ 33.9 µg/mL) | 62.5 (≈ 33.9 µg/mL) | 62.5 (≈ 33.9 µg/mL) | 62.5 (≈ 33.9 µg/mL) | 31.2 (≈ 17 µg/mL) | 62.5 (≈ 33.9 µg/mL) | 125 (≈ 67.8 µg/mL) | 125 (≈ 67.8 µg/mL) | > 500 | > 500 |
| O=C(NNC(=O)c1cc(I)cc(I)c1O)c1ccc(Br)cc1 | 62.8 |  |  |  |  |  |  |  |  |  |  |
